Source: PubChem (Broad Institute)
A selection: hits, their analogues and other compounds. The true share with any hit is near 3.1%.
Env fusion inh: inhibitors of HIV Env-mediated cell fusion | HeLa-JRFL Env/CEM21 cell fusion, luciferase | hit rate 1.1% among 360,000 | inhibition, % at 12.3 µM;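 active = mean replicate inhibition score of at least 50 and every replicate individually at or above 50; inconclusive = only one of the two criteria met; inactive = mean below 50 and not all replicates reaching 50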
FN deposit inh: fibronectin deposition inhibition; AH1F fibroblasts, Alexa488-fibronectin deposition fluorescence, overnight; inhibition, % at 12.6 µM; hit rate 0.086% among 350,000;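 active = mean inhibition across replicates of 30% or more, regardless of how many single replicates reach that level; inconclusive = mean under 30% yet at least half of replicates reach 30%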
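test system = AH1F fibroblasts assembling fluorescent fibronectin matrix | quantity = 10000 AH1F cells per well | buffer or medium = DMEM plus 2% serum, read in PBS | doses = single dose, pinned | incubation = 1 h cell attachment, overnight exposure to compound and label | detection = fluorescence at 485 nm excitation, 525 nm emission | read-out basis = inhibition from reduced deposited-fibronectin fluorescence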
FGF22 binding: binders of recombinant human FGF22 by thermal shift. activity (Tm shift, normalised), % at 9.99 µM. SYPRO orange fluorescence; percent of sucrose octasulfate shift, DMSO zero. hit rate 1.5% among 340,000. Q9HCT0. AID 651658;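 active = mean Tm shift, scaled 0 neutral to 100 positive control, at about 1.3% or above, every replicate too, limit read from the data; inconclusive = no clear call, values can overlap the other calls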
Target sequence (Q9HCT0 whole entry, looked up): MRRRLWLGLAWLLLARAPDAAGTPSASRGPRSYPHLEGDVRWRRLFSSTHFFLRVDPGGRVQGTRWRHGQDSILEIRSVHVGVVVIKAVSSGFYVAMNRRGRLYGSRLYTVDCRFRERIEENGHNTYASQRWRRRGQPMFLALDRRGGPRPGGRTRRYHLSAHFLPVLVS
PGC1a acetyl inh: modulators of PGC1a acetylation | U2OS PGC1a acetylation, AlphaScreen anti-acetyl-lysine; with virally co-expressed GCN5 acetyltransferase | inhibition, % at 15.6 µM | hit rate 0.17% among 350,000 | AID 651687;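 active = every replicate shows inhibition of at least 40%; inconclusive = mean inhibition at least 40% but some replicate below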
PAX8 reporter: inhibitors of PAX8 transcriptional activity in RMG-I cells; RMG-I TPO-luciferase reporter, SteadyGlo, 24 h; inhibition, % at 12.6 µM; hit rate 1.2% among 360,000; AID 652154;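 active = mean replicate inhibition at least 60% with every replicate also reaching 60%; inconclusive = only one of the two criteria is met; inactive = mean below 60% and not all replicates reaching 60%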;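 also: luciferase light reporting Pax8 driven TPO promoter activity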
EWS-Fli block: EWS/Fli transcriptional activity inhibition | A673 NR0B1-luciferase reporter, viability-normalised | hit rate 0.67% among 350,000 | AID 651661 | inhibition, % at 12.6 µM;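 active = mean inhibition of at least 50% after viability correction, with every replicate also passing that limit; inconclusive = mean reaches 50% but only one of two replicates passes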;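 also: firefly luciferase signal divided by Alamar Blue viability fluorescence both relative to DMSO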
Hits are given with their value; – = inactive; ? = inconclusive; · = not tested or not shown.

SMILES	Env fusion inh	FN deposit inh	FGF22 binding	PGC1a acetyl inh	PAX8 reporter	EWS-Fli block
COc1ccccc1NS(=O)(=O)c1cccc(NC(=O)Nc2ccccc2)c1	–	–	–	–	–	–
C[C@@H]1CN([C@@H](C)CO)C(=O)Cc2cc(NC(=O)Nc3ccc4c(c3)OCO4)ccc2O[C@H]1CN(C)CC1CCCCC1	–	·	–	–	83	–
COCCn1c(C)cc(C2=NNC(=NC3CC3)SC2)c1C	57	–	–	·	102	90
C[C@@H]1CN([C@H](C)CO)C(=O)Cc2cc(NC(=O)Nc3ccc(C(F)(F)F)cc3)ccc2O[C@H]1CN(C)Cc1ccc(Oc2ccccc2)cc1	–	·	–	–	–	–
CCOC(=O)C1=C[C@@H](C2CCCC2)N(S(=O)(=O)c2ccc([N+](=O)[O-])cc2)[C@H]1c1ccccc1	55.4	–	–	–	–	–
C/C(=C\c1ccc(N)cc1)c1nc2ccccc2[nH]1	–	–	–	–	–	–
CCS(=O)(=O)N1CC2(C1)[C@H](c1ccccc1)[C@H](CO)N2CC1CCCC1	·	·	–	–	–	–
CC[C@]12c3[nH]c4ccccc4c3CCN1C(=O)C(CC(=O)NCc1ccc(OC)c(OC)c1)C[C@@H]2C(=O)N1CCN(C(=O)C2CC2)CC1 (stereo partly specified)	60.8	–	–	–	–	–
CCCC(=O)N1CC2(CN(C)C2)c2c(n(C)c3cc(OC)ccc23)[C@H]1CO	·	·	·	–	·	·
CO[C@@H](CN(C)C(=O)c1cnccn1)[C@H](C)CN([C@@H](C)CO)S(=O)(=O)c1ccc(F)cc1	·	–	–	–	·	–
CCOc1ccc(-c2nnc(SCC(=O)Nc3cc(C)on3)o2)cc1	–	–	–	–	–	65
CCn1c(CCl)nc2cc(S(=O)(=O)N3CCOCC3)ccc21	–	–	43.1	–	–	–
COCCN1C(=O)CC(NNC(=O)c2ccc(S(=O)(=O)N3CCCC3)cc2)C1=O (stereo unspecified)	–	–	43	–	–	–
CN(Cc1ccccc1)C1=CC(=[N+]2CCCC2)CC(C)(C)C1	60	–	–	–	–	–
C[C@H](CO)N1C[C@H](C)[C@@H](CN(C)Cc2ccc(C(=O)O)cc2)Oc2cc(C#CCC3CCCC3)ccc2S1(=O)=O	–	·	–	–	·	–
CN(CC(=O)Nc1cccc(F)c1)C(=O)c1ccc(NC2CC2)c([N+](=O)[O-])c1	–	–	–	–	–	–
CC(CCc1ccccc1)NC(=O)c1ccc(C(=O)NC(C)CCc2ccccc2)cc1 (stereo unspecified)	–	–	·	–	80.8	·
Cc1nc(-c2ccc3c(c2)OCCO3)cs1	–	–	43	·	–	–
CC(=O)Nc1ccc2c(c1)C(N1CC3CCC(CC3)C1)c1ccccc1-2 (stereo unspecified)	67	–	–	–	–	–
CN(C)C(=O)C[C@@H]1C[C@H]2c3cc(NS(=O)(=O)c4ccccc4)ccc3O[C@H]2[C@H](CO)O1	·	–	–	–	·	–
CC(=O)c1ccc(-n2nnnc2SCC(=O)Nc2sc(C)c(C)c2C#N)cc1	–	–	44	·	–	–
C[C@H]1CN([C@@H](C)CO)C(=O)c2cc(C#CC3CCCC3)cnc2O[C@H]1CN(C)S(C)(=O)=O	–	–	–	–	·	–
O=C(Oc1ccc2c(c1)OCO2)c1cc2c(s1)CCC2	75	–	·	–	–	·
N#C[C@@H]1[C@@H](c2ccc(C#Cc3ccc(F)cc3)cc2)[C@H](CO)N1C(=O)C1CCCC1	–	–	–	–	–	–
CCc1nc2ccccc2c(C(=O)OCC(=O)N2CC(C)OC(C)C2)c1C (stereo unspecified)	64.4	–	–	·	–	–
SMILES	Env fusion inh	FN deposit inh	FGF22 binding	PGC1a acetyl inh	PAX8 reporter	EWS-Fli block
C[C@@H]1CCCCO[C@@H](CN(C)C(=O)Nc2ccc(C(F)(F)F)cc2)[C@H](C)CN([C@@H](C)CO)C(=O)c2cc(NC(=O)Nc3ccc(C(F)(F)F)cc3)ccc2O1	–	–	–	–	77	–
COC(=O)c1cc(C)nc2c1C(=O)C(=O)C=C2N1CCOCC1	–	–	–	·	105.7	73.5
CC12CCC3c4ccccc4CCC3(CO1)C2 (stereo unspecified)	–	–	43	–	–	–
CC=Cc1ccc2n(c1=O)C[C@H]1[C@H](CO)[C@@H](C(=O)NCC)[C@@H]2N1CCC(F)(F)F (mixture of isomers)	·	·	–	–	–	–
CC(=O)Nc1ccc(NC2=CC(=O)c3ccccc3C2=O)cc1	–	–	–	·	–	–
COc1ccc(CN(C)C[C@@H]2OCCCC[C@@H](C)Oc3ccc(NC(=O)CCCN(C)C)cc3C(=O)N([C@H](C)CO)C[C@H]2C)cc1	–	·	–	–	–	–
O=C1/C(=C/c2cccc(Br)c2)SC(=S)N1CCC(=O)N(CCO)c1ccccc1	–	–	–	–	90	–
Cc1ccc(S(=O)(=O)N(C)C[C@@H]2OCCCC[C@@H](C)Oc3ccc(NS(=O)(=O)c4ccc(Cl)cc4)cc3C(=O)N([C@H](C)CO)C[C@H]2C)cc1	–	–	–	–	77.4	–
CCOC(=O)CSc1ccc(C(=O)N2CCN(C)CC2)cc1[N+](=O)[O-]	–	–	43	–	–	–
C[C@@H]1CCCCO[C@@H](CN(C)CC2CCCCC2)[C@@H](C)CN([C@H](C)CO)C(=O)c2cc(NC(=O)Nc3ccc(C(F)(F)F)cc3)ccc2O1	–	–	–	–	–	–
CC(C)NC(=O)N(C)C[C@@H]1Oc2ccc(NS(C)(=O)=O)cc2CC(=O)N(C)C[C@@H]1C	·	–	·	·	·	·
Cc1[nH]nc2c1C(c1ccco1)C(C#N)=C(N)O2 (stereo unspecified)	–	–	–	–	–	–
CN(C)C(=O)c1cccc(-c2ccc(C3[C@H]4CNC[C@@H]3N4Cc3cccc(C(F)(F)F)c3)cc2)c1 (stereo partly specified)	·	–	·	–	–	–
CCCCn1c(N)c(N(CC)C(=O)c2cc(S(=O)(=O)N3CCN(CC)CC3)ccc2Cl)c(=O)[nH]c1=O	–	·	–	·	–	–
C[C@@H]1CCCCO[C@@H](CN(C)S(=O)(=O)c2ccccc2)[C@H](C)CN([C@H](C)CO)C(=O)c2cc(NC(=O)C3CCCCC3)ccc2O1	–	–	·	–	–	–
N#C[C@H]1[C@@H](c2ccc(C#Cc3ccc(F)cc3)cc2)[C@H](CO)N1C(=O)Nc1ccc(F)cc1	–	–	–	–	94	–
CN(C)C(=O)C[C@@H]1CC[C@@H]2[C@H](COC[C@@H](O)CN2C(=O)C2CC2)O1	·	–	–	–	–	–
CO[C@H]1CN(C)C(=O)c2cc(NC(=O)C3CC3)ccc2OC[C@H](C)N(C(=O)Cc2ccccn2)C[C@H]1C	–	–	·	–	–	–
Cc1noc(C)c1NC(=O)N[C@H]1CC[C@H](CCNC(=O)C2CCC2)O[C@H]1CO	–	·	–	–	–	–
Cc1cccc(NC(=S)N/N=C/c2ccc([N+](=O)[O-])s2)c1	105	–	·	–	·	·
C=CS(=O)(=O)c1ccc(Oc2ccc(S(=O)(=O)C=C)cc2)cc1	–	–	–	·	98	53
Cc1cc(NC2CCCCC2)nc(NCc2ccccc2)n1	54	–	–	·	–	–
